Here are results for two molecules from BindingDB's records for doi:10.1021/np070447m (2008).

Assay [1] concerns the target T1, Serine/threonine-protein kinase PLK4 (Homo sapiens, UniProt O00444).
T1 sequence (O00444 whole entry): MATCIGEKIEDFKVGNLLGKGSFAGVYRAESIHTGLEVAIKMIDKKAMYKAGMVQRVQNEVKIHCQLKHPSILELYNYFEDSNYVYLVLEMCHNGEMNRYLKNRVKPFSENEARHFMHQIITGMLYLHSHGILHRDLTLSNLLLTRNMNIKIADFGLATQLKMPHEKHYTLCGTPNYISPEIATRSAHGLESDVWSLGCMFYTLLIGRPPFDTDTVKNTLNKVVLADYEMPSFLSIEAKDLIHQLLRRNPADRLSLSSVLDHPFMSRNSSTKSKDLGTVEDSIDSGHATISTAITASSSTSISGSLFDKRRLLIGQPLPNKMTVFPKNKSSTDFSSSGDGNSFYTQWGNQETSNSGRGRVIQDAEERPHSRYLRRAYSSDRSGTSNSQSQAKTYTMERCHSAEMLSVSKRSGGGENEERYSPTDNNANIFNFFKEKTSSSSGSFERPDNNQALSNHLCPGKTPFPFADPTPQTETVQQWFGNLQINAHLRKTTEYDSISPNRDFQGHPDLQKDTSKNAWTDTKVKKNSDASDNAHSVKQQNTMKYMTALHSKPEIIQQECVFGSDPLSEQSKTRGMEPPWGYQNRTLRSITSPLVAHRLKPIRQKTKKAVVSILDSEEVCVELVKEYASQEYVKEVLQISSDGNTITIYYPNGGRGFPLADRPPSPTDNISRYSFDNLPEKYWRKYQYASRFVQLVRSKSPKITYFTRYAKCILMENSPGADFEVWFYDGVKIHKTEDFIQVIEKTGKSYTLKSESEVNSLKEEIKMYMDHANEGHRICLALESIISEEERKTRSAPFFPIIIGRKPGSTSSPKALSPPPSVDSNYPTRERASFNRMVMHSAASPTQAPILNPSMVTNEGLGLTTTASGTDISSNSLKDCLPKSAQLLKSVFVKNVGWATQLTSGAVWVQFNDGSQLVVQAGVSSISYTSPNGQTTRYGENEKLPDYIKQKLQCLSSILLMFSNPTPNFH
As to the kind of experiment: Inhibition of recombinant SAK.

Assay [2] deals with Hepatocyte growth factor receptor (Homo sapiens, UniProt P08581). Kind of assay: Inhibition of recombinant MET.
Assay [3] concerns the target Receptor tyrosine-protein kinase erbB-2 (Homo sapiens, UniProt P04626). Kind of assay: Inhibition of recombinant ERBB2.
In another assay the target is Focal adhesion kinase 1 (Homo sapiens, UniProt Q05397). Kind of assay: Inhibition of recombinant FAK.
Sequence of Focal adhesion kinase 1 (Q05397 whole entry): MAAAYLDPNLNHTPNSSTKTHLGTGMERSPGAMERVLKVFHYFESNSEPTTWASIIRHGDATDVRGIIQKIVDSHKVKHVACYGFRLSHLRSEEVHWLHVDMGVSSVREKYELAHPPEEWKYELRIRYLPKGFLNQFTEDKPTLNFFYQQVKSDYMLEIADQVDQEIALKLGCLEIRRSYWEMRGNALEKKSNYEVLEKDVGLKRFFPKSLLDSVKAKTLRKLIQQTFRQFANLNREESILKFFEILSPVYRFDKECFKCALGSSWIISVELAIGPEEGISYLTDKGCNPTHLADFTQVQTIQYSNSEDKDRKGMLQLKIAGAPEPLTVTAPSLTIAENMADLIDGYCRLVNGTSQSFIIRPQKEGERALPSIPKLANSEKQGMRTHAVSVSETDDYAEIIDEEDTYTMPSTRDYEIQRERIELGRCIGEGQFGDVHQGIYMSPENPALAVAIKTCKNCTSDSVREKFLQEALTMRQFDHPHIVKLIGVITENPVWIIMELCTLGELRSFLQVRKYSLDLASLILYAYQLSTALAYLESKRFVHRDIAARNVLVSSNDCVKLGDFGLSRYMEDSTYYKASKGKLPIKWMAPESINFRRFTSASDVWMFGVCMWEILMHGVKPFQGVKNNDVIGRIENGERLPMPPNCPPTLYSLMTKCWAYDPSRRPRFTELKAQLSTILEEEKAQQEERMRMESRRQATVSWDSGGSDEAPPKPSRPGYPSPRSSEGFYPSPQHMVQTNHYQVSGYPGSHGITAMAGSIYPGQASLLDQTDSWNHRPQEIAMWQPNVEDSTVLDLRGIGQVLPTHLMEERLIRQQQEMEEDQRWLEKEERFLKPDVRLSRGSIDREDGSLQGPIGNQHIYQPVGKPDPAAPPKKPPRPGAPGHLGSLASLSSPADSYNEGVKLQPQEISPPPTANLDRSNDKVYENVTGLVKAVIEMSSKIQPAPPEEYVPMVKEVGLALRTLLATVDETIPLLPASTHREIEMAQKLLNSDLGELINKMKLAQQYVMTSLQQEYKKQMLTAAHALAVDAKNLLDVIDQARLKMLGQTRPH
The target of assay [4] is Mitogen-activated protein kinase kinase kinase 8 (Homo sapiens, UniProt P41279). As to the kind of experiment: Inhibition of recombinant COT.
Sequence of Mitogen-activated protein kinase kinase kinase 8 (P41279 whole entry): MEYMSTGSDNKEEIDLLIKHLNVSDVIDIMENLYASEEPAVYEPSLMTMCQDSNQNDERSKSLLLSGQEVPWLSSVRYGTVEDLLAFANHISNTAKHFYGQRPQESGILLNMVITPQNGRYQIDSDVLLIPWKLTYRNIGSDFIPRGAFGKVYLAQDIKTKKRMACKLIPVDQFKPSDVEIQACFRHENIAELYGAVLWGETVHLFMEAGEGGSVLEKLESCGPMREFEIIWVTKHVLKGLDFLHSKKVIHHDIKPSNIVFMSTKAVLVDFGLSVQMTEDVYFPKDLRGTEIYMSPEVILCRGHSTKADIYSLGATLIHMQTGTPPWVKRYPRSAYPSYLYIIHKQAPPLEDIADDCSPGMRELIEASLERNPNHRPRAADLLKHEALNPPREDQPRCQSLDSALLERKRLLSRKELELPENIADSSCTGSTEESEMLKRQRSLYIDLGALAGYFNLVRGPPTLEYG
Another assay addresses Insulin receptor (Homo sapiens, UniProt P06213). Kind of assay: Inhibition of recombinant INSR.
The target in assay [5] is Serine/threonine-protein kinase PLK1 (Homo sapiens, UniProt P53350). Kind of assay: Inhibition of recombinant PLK1.
Sequence of Serine/threonine-protein kinase PLK1 (P53350 whole entry): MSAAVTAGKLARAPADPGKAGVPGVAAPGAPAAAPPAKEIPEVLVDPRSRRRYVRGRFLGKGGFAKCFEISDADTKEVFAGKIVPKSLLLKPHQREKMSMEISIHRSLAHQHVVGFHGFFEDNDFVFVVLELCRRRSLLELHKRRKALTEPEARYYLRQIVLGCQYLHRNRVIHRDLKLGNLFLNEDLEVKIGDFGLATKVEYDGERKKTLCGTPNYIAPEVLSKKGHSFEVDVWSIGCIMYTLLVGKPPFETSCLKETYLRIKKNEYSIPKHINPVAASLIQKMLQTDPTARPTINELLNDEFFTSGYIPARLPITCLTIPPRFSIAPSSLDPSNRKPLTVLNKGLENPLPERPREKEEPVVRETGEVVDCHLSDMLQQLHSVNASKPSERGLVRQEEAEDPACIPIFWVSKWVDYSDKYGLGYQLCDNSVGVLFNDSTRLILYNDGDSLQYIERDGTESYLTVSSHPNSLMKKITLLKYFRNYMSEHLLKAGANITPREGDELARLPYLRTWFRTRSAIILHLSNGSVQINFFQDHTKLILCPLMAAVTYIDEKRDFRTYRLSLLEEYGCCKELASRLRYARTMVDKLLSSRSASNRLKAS
Assay [6] deals with Vascular endothelial growth factor receptor 2 (Homo sapiens, UniProt P35968). As to the kind of experiment: Inhibition of recombinant VEGFR2. The gist of the method:
(§1)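 Purified recombinant kinase, 50 µL reaction. 1 µM [γ-33P]-ATP with substrate; compound added in 10% DMSO. Tested over several concentrations; IC50 in g/mL.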

The target in assay [7] is Vascular endothelial growth factor receptor 3 (Homo sapiens, UniProt P35916). As to the kind of experiment: Inhibition of recombinant VEGFR3. The gist of the method: as §1
The target of assay [8] is Platelet-derived growth factor receptor beta (Homo sapiens, UniProt P09619). Kind of assay: Inhibition of recombinant PDGFRbeta.
The target in assay [9] is Serine/threonine-protein kinase B-raf (Homo sapiens, UniProt P15056, V600E). Kind of assay: Inhibition of recombinant B-RAF-V600E mutant. The method in brief: as §1
Sequence of Serine/threonine-protein kinase B-raf (P15056 2-766 V600E limits assumed): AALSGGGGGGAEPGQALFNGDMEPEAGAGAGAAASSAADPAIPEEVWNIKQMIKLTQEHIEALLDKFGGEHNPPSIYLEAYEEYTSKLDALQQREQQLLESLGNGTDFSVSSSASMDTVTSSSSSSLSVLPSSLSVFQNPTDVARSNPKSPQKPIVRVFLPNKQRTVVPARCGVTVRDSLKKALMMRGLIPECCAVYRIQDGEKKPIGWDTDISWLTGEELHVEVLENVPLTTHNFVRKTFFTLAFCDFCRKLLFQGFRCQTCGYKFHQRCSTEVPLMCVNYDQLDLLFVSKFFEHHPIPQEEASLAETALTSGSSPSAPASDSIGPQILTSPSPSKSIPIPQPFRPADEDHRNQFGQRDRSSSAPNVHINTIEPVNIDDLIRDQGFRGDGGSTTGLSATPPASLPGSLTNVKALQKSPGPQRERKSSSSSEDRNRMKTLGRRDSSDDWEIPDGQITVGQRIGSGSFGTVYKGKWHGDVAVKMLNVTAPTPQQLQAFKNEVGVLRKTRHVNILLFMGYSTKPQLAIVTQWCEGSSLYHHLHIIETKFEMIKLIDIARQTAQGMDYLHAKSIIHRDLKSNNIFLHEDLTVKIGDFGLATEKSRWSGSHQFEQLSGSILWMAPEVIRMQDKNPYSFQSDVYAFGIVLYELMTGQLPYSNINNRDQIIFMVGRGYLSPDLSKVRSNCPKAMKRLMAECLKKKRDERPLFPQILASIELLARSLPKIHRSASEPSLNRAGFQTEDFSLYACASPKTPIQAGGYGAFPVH
The target in assay [10] is Cyclin-dependent kinase 4/G1/S-specific cyclin-D1 (Homo sapiens, UniProt P11802). Kind of assay: Inhibition of recombinant CDK4/CycD1.
Sequence of Cyclin-dependent kinase 4/G1/S-specific cyclin-D1 (P11802 whole entry): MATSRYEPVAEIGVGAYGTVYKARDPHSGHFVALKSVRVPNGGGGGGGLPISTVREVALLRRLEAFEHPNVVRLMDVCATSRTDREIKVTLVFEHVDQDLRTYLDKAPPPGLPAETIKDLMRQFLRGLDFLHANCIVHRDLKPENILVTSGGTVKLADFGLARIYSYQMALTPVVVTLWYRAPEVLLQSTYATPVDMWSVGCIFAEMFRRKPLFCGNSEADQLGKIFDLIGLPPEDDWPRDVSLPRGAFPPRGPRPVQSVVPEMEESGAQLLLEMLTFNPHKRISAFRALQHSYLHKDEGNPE
Sequence of Cyclin-dependent kinase 4/G1/S-specific cyclin-D1 (P24385 whole entry, further chain): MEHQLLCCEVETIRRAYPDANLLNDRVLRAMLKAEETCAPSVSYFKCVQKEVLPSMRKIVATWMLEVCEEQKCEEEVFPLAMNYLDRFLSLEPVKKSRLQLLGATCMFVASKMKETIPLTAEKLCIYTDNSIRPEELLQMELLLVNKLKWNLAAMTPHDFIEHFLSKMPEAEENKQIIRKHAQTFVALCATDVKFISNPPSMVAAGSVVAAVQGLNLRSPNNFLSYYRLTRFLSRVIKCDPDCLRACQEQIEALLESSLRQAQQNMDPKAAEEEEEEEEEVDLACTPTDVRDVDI
A further assay concerns the target T2, Aurora kinase A (Homo sapiens, UniProt O14965).
T2 sequence (O14965 whole entry): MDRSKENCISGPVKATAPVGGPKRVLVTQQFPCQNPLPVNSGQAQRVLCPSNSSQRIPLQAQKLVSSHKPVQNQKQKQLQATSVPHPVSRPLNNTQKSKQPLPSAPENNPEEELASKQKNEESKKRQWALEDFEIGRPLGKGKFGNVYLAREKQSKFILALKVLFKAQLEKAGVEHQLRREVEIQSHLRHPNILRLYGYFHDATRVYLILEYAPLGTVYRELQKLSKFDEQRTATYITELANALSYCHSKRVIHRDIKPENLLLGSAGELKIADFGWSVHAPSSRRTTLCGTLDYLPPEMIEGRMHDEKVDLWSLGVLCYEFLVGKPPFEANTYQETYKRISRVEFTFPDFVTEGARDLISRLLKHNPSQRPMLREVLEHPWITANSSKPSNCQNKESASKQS
As to the kind of experiment: Inhibition of recombinant Aurora A. The gist of the method: as §1

Each structure is given as a SMILES string. pIC50: −log10 of the molar value. A value given as a limit tells only on which side of the number the result lay.

Sequence of Vascular endothelial growth factor receptor 2 (P35968 whole entry): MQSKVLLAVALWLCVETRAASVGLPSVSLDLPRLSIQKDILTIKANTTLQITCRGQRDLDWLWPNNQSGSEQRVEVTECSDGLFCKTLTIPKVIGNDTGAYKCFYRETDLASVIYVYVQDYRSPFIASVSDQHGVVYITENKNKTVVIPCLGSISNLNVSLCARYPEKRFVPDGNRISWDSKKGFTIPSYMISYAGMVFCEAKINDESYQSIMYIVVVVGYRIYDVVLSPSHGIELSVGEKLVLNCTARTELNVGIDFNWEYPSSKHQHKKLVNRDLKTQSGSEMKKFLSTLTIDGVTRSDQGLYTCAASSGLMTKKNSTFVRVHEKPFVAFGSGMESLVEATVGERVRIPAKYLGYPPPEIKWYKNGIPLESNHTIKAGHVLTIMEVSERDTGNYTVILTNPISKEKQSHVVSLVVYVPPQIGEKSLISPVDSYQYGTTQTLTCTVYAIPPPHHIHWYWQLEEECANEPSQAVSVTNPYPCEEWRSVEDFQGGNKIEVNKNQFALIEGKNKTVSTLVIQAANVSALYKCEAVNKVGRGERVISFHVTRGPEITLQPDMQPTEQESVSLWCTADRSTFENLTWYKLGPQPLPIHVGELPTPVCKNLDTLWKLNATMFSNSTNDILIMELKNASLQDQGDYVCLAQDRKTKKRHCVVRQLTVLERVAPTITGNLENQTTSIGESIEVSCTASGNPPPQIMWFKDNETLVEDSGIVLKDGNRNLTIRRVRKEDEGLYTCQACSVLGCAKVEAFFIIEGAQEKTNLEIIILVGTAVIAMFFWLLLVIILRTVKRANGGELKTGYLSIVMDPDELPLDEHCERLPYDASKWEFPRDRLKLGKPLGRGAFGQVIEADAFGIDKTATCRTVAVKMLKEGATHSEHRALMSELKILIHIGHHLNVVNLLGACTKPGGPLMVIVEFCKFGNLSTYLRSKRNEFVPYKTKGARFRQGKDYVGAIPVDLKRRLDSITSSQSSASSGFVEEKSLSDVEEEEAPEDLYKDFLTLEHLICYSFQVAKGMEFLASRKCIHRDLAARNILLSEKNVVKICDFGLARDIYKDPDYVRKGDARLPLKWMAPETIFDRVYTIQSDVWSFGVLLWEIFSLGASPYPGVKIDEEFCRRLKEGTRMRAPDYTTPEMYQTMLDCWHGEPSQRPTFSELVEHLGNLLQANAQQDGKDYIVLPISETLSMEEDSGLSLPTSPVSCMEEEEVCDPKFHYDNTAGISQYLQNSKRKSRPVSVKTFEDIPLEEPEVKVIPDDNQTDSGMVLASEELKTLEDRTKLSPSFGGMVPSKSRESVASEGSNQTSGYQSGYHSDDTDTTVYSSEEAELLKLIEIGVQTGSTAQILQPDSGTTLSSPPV

The pIC50 is −log10 of the IC50, conventionally taken in molar units. For `COc1cc(O)c2c(c1)-c1cc(O)c(O)cc1COC2=O` [Alterlactone], the pIC50 (in [1]; in assay [2]; in [3]; at Focal adhesion kinase 1; in [4]; at Insulin receptor) was < 4.46 throughout. Besides, the pIC50 in [5], in [6], in assay [7], in [8], in assay [9] and in assay [10] was < 4.46 each time. Moreover, the pIC50 on Aurora kinase A is < 4.46.

For the molecule `COc1cc(O)c2c(c1)C1(OC2=O)C(=O)C(=O)CC1C` (centres undefined) [TALAROFLAVONE], the pIC50 (in assay [1]; in assay [2]; in assay [3]; at Focal adhesion kinase 1; in assay [4]; in assay [5]) was < 4.44 each time. For the same molecule, the negative logarithm of the IC50 (pIC50) (in assay [6]; in [7]; in [9]; in assay [10]; on Aurora kinase A) was < 4.44 throughout.
